rCAG binder: binds r(CAG) RNA repeats. r(CAG) RNA repeat, TO-PRO-1 dye displacement fluorescence. inhibition, % at 3 µM. 370,000 compounds, 1.3% hits. AID 651821;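 active = inhibition above the plate cutoff, the mean of all test compounds on that plate plus 3 SD, cut at about 35% in these data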;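 also: higher means more dye released from RNA so lower well fluorescence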
MBD2 DNA inh: blocks human MBD2 binding to methylated DNA | Q9UBB5 | TR-FRET, MBD2 binding to methylated oligonucleotide | inhibition, % at 4.4 µM | 370,000 compounds, 0.31% hits | AID 686964; in the data active = inhibition above about 13%
CSN deneddyl inh: blocks human CSN-mediated cullin deneddylation; Q92905; Purified CSN, SCF-Nedd8-OG deneddylation, fluorescence polarization; inhibition, % at 12.5 µM; 360,000 compounds, 0.38% hits; AID 651999;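 active = pattern-corrected inhibition above about 35%, with an unprinted fluorescence ratio check between 0.5 and 1.5, limit read from the data, passing the limit was not always enough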
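Test system: Human Csn5 produced in HEK293T cells | Compound: 12.5 µM single point | Times: 90 min, room temperature | Signal: Fluorescence polarization readout | Read-out basis: % inhibition of substrate cleavage by Csn5 | Controls: no-enzyme wells high, enzyme-with-substrate wells low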
UHRF1 binding: blocks human UHRF1 binding to methylated DNA; Q96T88; UHRF1 binding to methylated oligo, TR-FRET; inhibition, % at 4.4 µM; 370,000 compounds, 0.75% hits; in the data active = inhibition above about 21%;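 also: UHRF1 SRA domain binding a hemimethylated CpG hairpin DNA probe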
ATG4B inhibitor: inhibitors of human ATG4B cysteine protease | Q9Y4P1 | ATG4B cleavage of LC3-PLA2, NBD-HPC fluorescence, 1 h | inhibition, % at 8.33 µM | 340,000 compounds, 0.51% hits; in the data active = inhibition above about 40%
Target sequence (Q9Y4P1 whole entry, looked up): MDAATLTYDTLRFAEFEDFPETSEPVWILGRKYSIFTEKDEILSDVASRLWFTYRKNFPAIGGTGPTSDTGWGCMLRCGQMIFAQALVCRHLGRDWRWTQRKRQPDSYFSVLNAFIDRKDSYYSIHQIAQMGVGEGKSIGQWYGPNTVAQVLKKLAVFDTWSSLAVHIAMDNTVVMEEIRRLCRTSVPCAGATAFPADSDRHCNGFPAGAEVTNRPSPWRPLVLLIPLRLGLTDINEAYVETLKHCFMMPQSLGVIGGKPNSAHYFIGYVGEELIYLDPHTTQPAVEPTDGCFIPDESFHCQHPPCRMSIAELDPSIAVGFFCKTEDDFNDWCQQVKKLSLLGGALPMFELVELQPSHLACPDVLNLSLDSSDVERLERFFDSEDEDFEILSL
LEDGF integ inh: blocks HIV-1 LEDGF/p75-dependent DNA integration. 370,000 compounds, 0.64% hits. TR-FRET IN-LEDGF/p75 DNA integration, Eu/Cy5. inhibition, % at 3.7 µM;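 active = inhibition above the screen-wide mean plus 3 SD, cut at about 13% in these data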;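 also: signal is the Cy5 over europium emission ratio at 671 and 618 nm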
rCAG binder conf: r(CAG) RNA repeat binding, confirmation; shares compounds with rCAG binder; inhibition, % at 3 µM; 4,300 compounds, 70% hits; TO-PRO-1 dye displacement fluorescence; AID 652065;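 active = inhibition above a per-plate cutoff, the mean inhibition of sample wells plus 3 SD, cut at about 35% in these data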;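 also: loss of TO-PRO-1 fluorescence as compound displaces dye from 1x1 AA loop RNA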
dCAG dye counter: counter-screen for rCAG RNA binders: DNA CAG dye complex inhibitors; shares compounds with rCAG binder; d(CAG) DNA oligo TO-PRO-1 dye displacement, fluorescence; inhibition, % at 3 µM; 4,300 compounds, 94% hits; AID 652068;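 active = inhibition above its plate's cutoff, the mean test-well inhibition plus 3 SD, cut at about 4.8% in these data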;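 also: hits displace the dye from DNA and so lower well fluorescence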
Hits are given with their value; - = inactive; . = not tested or not shown. Only some compounds are listed: those with a hit (about 3.1% of all), similar ones and a draw of the others.

SMILES	rCAG binder	MBD2 DNA inh	CSN deneddyl inh	UHRF1 binding	ATG4B inhibitor	LEDGF integ inh	rCAG binder conf	dCAG dye counter
COC(=O)[C@]12CCCCC=C1N(Cc1ccc(OC)cc1)C(=O)[C@@H]2CC(=O)N1CCCCC1	-	-	.	-	.	-	.	.
COc1cccc(/C=C2/C(=O)NN(c3ccc(Br)cc3)C2=O)c1O	-	-	-	-	-	-	.	.
Cc1oc2c(C)c3oc(=O)c(CCC(=O)N4CCC(C(=O)NCCC(=O)O)(c5ccccc5)CC4)c(C)c3cc2c1C	35	-	-	-	-	-	58	16
COC(=O)C1CN(C2CC2)CCS(=O)(=O)N1Cc1cn(Cc2ccc(Cl)cc2)nn1 (stereo unspecified)	-	-	.	-	.	-	.	.
Cc1ccc([C@@H]2CC=C(C(=O)O)[C@H](c3ccc(C(C)(C)C)cc3)N2S(=O)(=O)c2ccc(C)cc2)cc1	90	-	-	-	-	-	84	48
CCc1nnc(NC(=O)Nc2ccc(Cl)cc2)s1	38.5	-	-	-	-	-	-	11.6
COc1cc(C=O)ccc1OCc1cccc(Br)c1	-	-	-	-	-	-	.	.
Cc1ccc(Cc2cnc(N3C(=N)SC(C)C3=O)s2)cc1 (stereo unspecified)	-	-	-	-	-	-	.	.
O=S(=O)(c1ccccc1Br)N(Cc1cn(Cc2ccccc2)nn1)C1CC1	-	-	.	-	.	-	.	.
CC(=O)Oc1cc2c3c(c1)/C(=C1/SC(=S)NC1=O)C(=O)N3C(C)(C)C=C2C	59	-	-	-	-	-	92	73
O=[N+]([O-])c1ccccc1N/N=C/c1c[nH]c2ccccc12	36.5	-	-	-	-	-	-	15.8
CCc1ccc(NC(=O)/C(C#N)=C/c2cn(CC(=O)O)c3ccccc23)cc1	36.2	-	-	-	-	-	-	5.9
O=C1N=c2ccccc2=C1c1sc(Nc2cccc(O)c2)nc1O	60.5	-	-	-	-	-	-	15.0
CSCC[C@H](NC(=O)Cc1c(C)c2cc3c(C)c(C)oc3cc2oc1=O)C(=O)N[C@@H](C(=O)O)c1ccccc1	40	-	-	-	.	-	47	14
CC(=O)Oc1c(C)c(OC(C)=O)c2c(c1C(C)=O)OC1CC(=O)C(C(C)=O)=C(O)C21C (stereo unspecified)	-	-	-	-	-	-	.	.
Oc1ccc(-c2csc(Nc3ccccn3)n2)cc1O	-	-	-	-	-	-	.	.
COC(=O)[C@H]1C[C@@]2(n3ccc4ccccc43)c3ccccc3N[C@H]2N1	-	-	.	-	.	-	.	.
Cc1cc(C)c(C)c(S(=O)(=O)N2C(=S)NC(=O)C2C(C)C)c1C (stereo unspecified)	-	-	-	-	-	-	.	.
C[C@@H]1[C@@H](O)C[C@@]2(C[C@H](O)c3cc(F)ccc3O2)O[C@H]1c1ccccc1Cl	-	-	.	-	.	-	.	.
O=C(CCl)NC1CCCCN(Cc2ccc(OC(F)(F)F)cc2)C1=O (stereo unspecified)	-	-	.	-	.	-	.	.
CCCCc1cc(=O)oc2c(C)c(OCC(=O)N3CCC(C(=O)O)(c4ccccc4)CC3)ccc12	39.8	-	-	-	-	-	51.8	12.9
CCOC(=O)[C@@]12CCCC=C1N(CCc1ccc(Cl)cc1)C(=O)[C@H]2CC(=O)N1CCCCC1	-	-	.	-	.	-	.	.
Cc1oc(-c2ccccc2)cc1C(=O)Nc1cccc(/C=C\C(=O)O)c1	41	-	-	-	-	-	-	5.7
CCc1ccc([C@H]2C(C(=O)O)=C[C@@H](C(C)(C)C)N2S(=O)(=O)c2ccc(C)cc2)cc1	52	-	-	-	-	-	49	18
C/C(=N\NC(=O)c1ccccc1O)C1C(=O)c2ccccc2C1=O	71.8	-	-	-	-	-	64.4	17.7
O=c1cc(CN2CCC(Cc3ccccc3)CC2)nc2sccn12	-	-	-	-	-	-	.	.
O=C(O)C1CC=CCC1C(=O)Nc1ccc(S(=O)(=O)N2CCCc3ccccc32)cc1 (stereo unspecified)	36.2	-	-	-	-	-	36.8	9.1
CC(C)C[C@@H]1COc2cc(F)ccc2S(=O)(=O)N1C	-	-	.	-	.	-	.	.
FC(F)(F)c1ccccc1NC(=S)OCCN1CCCC12CCC(c1ccccc1)CC2 (stereo unspecified)	.	-	.	-	.	-	.	.

From PubChem
